The text below walks through data of paper PMC10433355 (ACS Omega, 2023).

Data set [1] deals with COLO205. The data set is described as follows: MTS assay, colon adenocarcinoma COLO205. The class given is cell-based. The settings on record: Homo sapiens, COLO 205, 72 h, read-out: IC50 COLO205. In outline:
(§1)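 Cells grown in RPMI 1640 with 10% FBS, 1% penicillin/streptomycin and 1% L-glutamine, trypsinised and counted by hemocytometer. Seeded at 1 × 10^3 cells/well and left 24 h at 37 °C. Test compound added at 300, 100, 50 and 10 µM for 72 h at 37 °C, then removed. […] Triplicate, mean ± SD.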

Data set [2] has as its system MCF-7. The data set is described as follows: MTS assay, breast carcinoma MCF-7. Type of data set: cell-based. The settings on record: Homo sapiens, MCF7, 72 h, read-out: IC50 MCF-7. In outline: as §1
Data set [3] deals with Hep3B. Put plainly: MTS assay, hepatocellular carcinoma Hep3B. The class given is cell-based. The conditions noted are these: Homo sapiens, 72 h, read-out: IC50 Hep3B. In outline: as §1
The test system of data set [4] is HeLa. Put plainly: MTS assay, cervical adenocarcinoma HeLa. The class given is cell-based. The settings on record: Homo sapiens, 72 h, read-out: IC50 HeLa. In outline: as §1
Data set [5] deals with CaCo-2. The data set is described as follows: MTS assay, colorectal adenocarcinoma Caco-2. The settings on record: Homo sapiens, Caco-2, 72 h, read-out: IC50 CaCo-2. The class given is cell-based. In a few lines:
as §1

In data set [6] the target is T1, human recombinant COX-2 (Homo sapiens, UniProt P35354).
T1 sequence (P35354 18-604): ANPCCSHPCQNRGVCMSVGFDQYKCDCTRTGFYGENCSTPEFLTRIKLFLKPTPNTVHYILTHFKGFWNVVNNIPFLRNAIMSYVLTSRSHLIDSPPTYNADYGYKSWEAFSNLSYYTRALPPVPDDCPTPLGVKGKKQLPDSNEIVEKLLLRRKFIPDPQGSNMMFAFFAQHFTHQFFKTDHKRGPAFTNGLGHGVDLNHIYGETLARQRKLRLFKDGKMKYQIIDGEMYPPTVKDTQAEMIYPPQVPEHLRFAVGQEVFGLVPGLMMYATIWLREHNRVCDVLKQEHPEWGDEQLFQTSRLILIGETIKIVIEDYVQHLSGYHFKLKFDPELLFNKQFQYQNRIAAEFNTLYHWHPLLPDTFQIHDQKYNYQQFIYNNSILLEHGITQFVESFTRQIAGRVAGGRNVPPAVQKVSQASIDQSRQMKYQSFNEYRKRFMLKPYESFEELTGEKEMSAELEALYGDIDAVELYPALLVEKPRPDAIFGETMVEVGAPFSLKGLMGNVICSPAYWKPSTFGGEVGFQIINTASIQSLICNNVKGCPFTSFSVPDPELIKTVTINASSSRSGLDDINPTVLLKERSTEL
The data set is described as follows: In vitro COX-2 inhibition assay. Type of data set: biochemical. The settings on record: for SI (selectivity index / selectivity ratio): IC50 COX-1 divided by IC50 COX-2; for IC50: IC50 COX-2.

Data set [7] can be described thus: MTS cytotoxicity assay, normal cell line LX-2. The class given is cell-based. The conditions noted are these: human, LX-2 cells (normal cell line), CC50 LX-2, normal cell line. In a few lines:
(§2)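 LX-2 cells seeded at 1 × 10^3 cells/well and left 24 h at 37 °C. Exposed to test compound at 300, 100, 50 and 10 µM for 72 h at 37 °C, with 5-FU as positive control. […] Triplicate, mean ± SD.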

Data set [8] concerns B16F1. The data set is described as follows: MTS assay, melanoma B16F1. The settings on record: Mus musculus, B16-F1, 72 h, read-out: IC50 B16F1. The class given is cell-based. In a few lines:
as §1

The test system of data set [9] is HepG2. The data set is described as follows: MTS assay, hepatocellular carcinoma HepG2. The class given is cell-based. The settings on record: Homo sapiens, HepG2, 72 h, read-out: IC50 HepG2. In a few lines:
as §1

In data set [10] the target is T2, COX-1 (Ovis aries, UniProt P05979).
T2 sequence (P05979 25-600): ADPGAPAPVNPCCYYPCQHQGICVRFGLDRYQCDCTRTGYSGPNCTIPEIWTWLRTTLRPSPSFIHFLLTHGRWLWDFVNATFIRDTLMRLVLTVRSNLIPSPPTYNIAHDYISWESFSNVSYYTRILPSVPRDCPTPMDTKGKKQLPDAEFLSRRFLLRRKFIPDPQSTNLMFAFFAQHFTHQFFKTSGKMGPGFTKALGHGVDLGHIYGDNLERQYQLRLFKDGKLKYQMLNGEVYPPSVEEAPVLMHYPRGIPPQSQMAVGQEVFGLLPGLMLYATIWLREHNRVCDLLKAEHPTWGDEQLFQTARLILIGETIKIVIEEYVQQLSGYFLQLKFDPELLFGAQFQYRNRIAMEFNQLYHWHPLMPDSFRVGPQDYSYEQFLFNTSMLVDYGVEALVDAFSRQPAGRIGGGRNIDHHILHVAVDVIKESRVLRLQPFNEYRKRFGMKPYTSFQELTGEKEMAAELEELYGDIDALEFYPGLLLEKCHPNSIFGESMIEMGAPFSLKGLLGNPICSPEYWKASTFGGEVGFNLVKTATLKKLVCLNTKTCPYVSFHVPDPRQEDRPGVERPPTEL
Put plainly: In vitro COX-1 inhibition assay. Type of data set: biochemical, ovine.

Data set [11] deals with LX-2 cells. Put plainly: MTS cytotoxicity assay, normal cell line LX-2. Type of data set: cell-based. The settings on record: read-out: CC50 LX-2, normal cell line. In a few lines:
as §2

Data set [12] relates to Hek293t cells. The data set is described as follows: MTS cytotoxicity assay, normal cell line Hek293t. The settings on record: read-out: CC50 Hek293t, 72 h. The class given is cell-based. In outline: as §1

“And” between values parts separate entries of the source, which are not always exact repeats. Identical values can stand only once.

Take `COc1cccc(-c2nc(C)c(C(=O)Nc3cc(OC)c(OC)c(OC)c3)s2)c1` [2a, 2-(3-Methoxyphenyl)-4-methyl-N-(3,4,5-trimethoxyphenyl)thiazole-5-carboxamide]: the IC50 in data set [1] was greater than 300 µM; in data set [2], greater than 300 µM; in data set [3], greater than 300 µM; in data set [4], greater than 300 µM; in data set [5], greater than 300 µM; in data set [6], 950 nM and 958 nM. Besides, the IC50 was greater than 300 µM in data set [8], 60.8 ± 2.76 µM in data set [9] and 2650 ± 780 nM in data set [10]. Also, the “SI (selectivity index / selectivity ratio)” value in data set [6] was 2.766 and 2.76. This compound returned a CC50 at 72 h in data set [7] greater than 300 µM.
Consider `O=c1[nH]cc(F)c(=O)[nH]1` [5-FU, reference compound], for which the figures for the CC50 in data set [11] and in data set [12] were 8.45 ± 2.02 µM and 4.06 ± 1.82 µM, respectively.
As for `COc1cccc(-c2nc(C)c(C(=O)Nc3ccc(SC)cc3)s2)c1` [2e, 2-(3-Methoxyphenyl)-4-methyl-N-(4-(methylthio)phenyl)thiazole-5-carboxamide], the IC50 in [1] was greater than 300 µM; in data set [2], 163 ± 2.88 µM; in data set [3] it was 202.1 ± 1.99 µM; in data set [4] it was 223 ± 2.58 µM; in data set [5], greater than 300 µM; in data set [6], 2120 ± 1480 nM. Moreover, the IC50 is greater than 300 µM in [8], greater than 300 µM in [9] and 1530 ± 920 nM in [10]. In addition, the “SI (selectivity index / selectivity ratio)” value in data set [6] is listed as 0.723. The same compound registered a CC50 at 72 h in [7] greater than 300 µM.
Consider `COc1cccc(-c2nc(C)c(C(=O)Nc3ccccc3)s2)c1` [2f, 2-(3-Methoxyphenyl)-4-methyl-N-phenylthiazole-5-carboxamide], for which the IC50 in data set [1] is greater than 300 µM; in [2], greater than 300 µM; in [3], greater than 300 µM; in [4] it was greater than 300 µM; in data set [5], greater than 300 µM; in [6], 3260 ± 1020 nM. Moreover, the values for the IC50 in [8], in data set [9] and in [10] were greater than 300 µM, greater than 300 µM and 2060 ± 1210 nM, respectively. Besides, the “SI (selectivity index / selectivity ratio)” value in data set [6] was 0.630. Moreover, the CC50 at 72 h in data set [7] was greater than 300 µM.
As for `COc1cccc(-c2nc(C)c(C(=O)Nc3cc(OC)ccc3OC)s2)c1` [2h, N-(2,5-Dimethoxyphenyl)-2-(3-methoxyphenyl)-4-methylthiazole-5-carboxamide], the concentration for half-maximal inhibition (IC50) in data set [1] was greater than 300 µM; in [2] it was greater than 300 µM; in [3], greater than 300 µM; in data set [4] it was 250.8 ± 2.42 µM; in data set [5], greater than 300 µM; in data set [6] it was 1230 ± 850 nM. Also, the IC50 in data set [8] was greater than 300 µM; in data set [9], greater than 300 µM; in data set [10], 335 ± 190 nM. For the same compound, the “SI (selectivity index / selectivity ratio)” value in data set [6] is given as 0.272. Further, the CC50 at 72 h in data set [7] was greater than 300 µM.
Regarding `COc1cccc(-c2nc(C)c(C(=O)Nc3cccc(C(F)(F)F)c3)s2)c1` [2j, 2-(3-Methoxyphenyl)-4-methyl-N-(3-(trifluoromethyl)phenyl)thiazole-5-carboxamide], the IC50 was greater than 300 µM in data set [1]; greater than 300 µM in [2]; 299.2 ± 2.05 µM in data set [3]; greater than 300 µM in [4]; greater than 300 µM in data set [5]; 957 ± 170 nM in data set [6]. The IC50 in data set [8] is greater than 300 µM; in [9], greater than 300 µM; in data set [10], 1440 ± 510 nM. The “SI (selectivity index / selectivity ratio)” value in [6] came to 1.507. In addition, the CC50 at 72 h in data set [7] was greater than 300 µM.
For `COc1cc(NC(=O)c2sc(-c3cccc(OC)c3)nc2C)cc(OC)c1` [2d, N-(3,5-Dimethoxyphenyl)-2-(3-methoxyphenyl)-4-methylthiazole-5-carboxamide], the IC50 is greater than 300 µM in data set [1]; 144 ± 2.03 µM in [2]; greater than 300 µM in data set [3]; greater than 300 µM in [4]; greater than 300 µM in [5]; 2300 ± 250 nM in data set [6]. For the same compound, the figures for the IC50 in data set [8], in data set [9] and in data set [10] were greater than 300 µM, greater than 300 µM and 1570 ± 800 nM, respectively. Moreover, the “SI (selectivity index / selectivity ratio)” value in data set [6] is 0.685. The compound further came in with a CC50 at 72 h in data set [7] greater than 300 µM.
As for `COc1cccc(-c2nc(C)c(C(=O)Nc3ccc(C(C)(C)C)cc3)s2)c1` [2b, N-(4-(tert-Butyl)phenyl)-2-(3-methoxyphenyl)-4-methylthiazole-5-carboxamide], the IC50 in data set [1] was 30.8 ± 0.49 µM; in [2] it was greater than 300 µM; in [3], greater than 300 µM; in data set [4], greater than 300 µM; in [5] it was greater than 300 µM; in data set [6], 190 nM and 191 nM. In addition, the IC50 in data set [8] was 74.2 ± 2.44 µM; in data set [9], greater than 300 µM; in data set [10], 239 ± 180 nM. Moreover, the “SI (selectivity index / selectivity ratio)” value in data set [6] turned out to be 1.251. For the same compound, the 50% cytotoxic concentration (CC50) at 72 h in [7] was found to be 203.7 ± 1.89 µM. In addition, in [12], the CC50 is 117 ± 2.05 µM.
In the case of `COc1cccc(-c2nc(C)c(C(=O)Nc3ccc(Oc4ccccc4OC)cc3)s2)c1` [2i, N-(4-(2-Methoxyphenoxy)phenyl)-2-(3-methoxyphenyl)-4-methylthiazole-5-carboxamide], the IC50 in [1] was greater than 300 µM; in data set [2] it was greater than 300 µM; in [3] it was greater than 300 µM; in data set [4], greater than 300 µM; in [5], greater than 300 µM; in data set [6], 3240 ± 1110 nM. For the same compound, the IC50 in data set [8] is greater than 300 µM; in data set [9], greater than 300 µM; in data set [10], 2110 ± 1080 nM. The “SI (selectivity index / selectivity ratio)” value in [6] amounted to 0.651. This compound also registered a CC50 at 72 h in data set [7] greater than 300 µM.
For the compound `COc1cccc(-c2nc(C)c(C(=O)Nc3ccc(OC)c(OC)c3)s2)c1` [2c, N-(3,4-Dimethoxyphenyl)-2-(3-methoxyphenyl)-4-methylthiazole-5-carboxamide], the IC50 is greater than 300 µM in data set [1]; greater than 300 µM in data set [2]; greater than 300 µM in data set [3]; greater than 300 µM in [4]; greater than 300 µM in [5]; 2910 ± 1080 nM in data set [6]. The IC50 in data set [8] was greater than 300 µM; in data set [9] it was greater than 300 µM; in data set [10], 278 ± 20 nM. In data set [6], the “SI (selectivity index / selectivity ratio)” value was 0.095. Further, in data set [7], the CC50 at 72 h is greater than 300 µM.
